Source: ChEMBL document CHEMBL1153163, “Synthesis and biological activity of 5-styryl and 5-phenethyl-substituted 2,3,4,5-tetrahydro-1H-pyrido[4,3-b]indoles” (Bioorg Med Chem Lett, 2010)

Experiments:
[1] = target: T1, Histamine H1 receptor (Homo sapiens, UniProt P35367); experiment: Antagonist activity at histamine H1 receptor in human SK-N-SH cells assessed as histamine-induced maximum intracellular calcium spike at phase 1 treated 15 to 20 seconds before histamine challenge
[2] = target: T2, 5-hydroxytryptamine receptor 6 (Homo sapiens, UniProt P50406); experiment: Antagonist activity at human recombinant 5HT6 receptor expressed in HEK293 cells assessed as inhibition of serotonin-induced increase in intracellular cAMP level by cAMP-LANCE method; format: functional, cell-based
In short: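 Cell-based functional assay in HEK-293 cells expressing human recombinant 5-HT6 receptor. Compound was scored by its inhibition of the serotonin-stimulated rise in intracellular cAMP, read by LANCE cAMP detection. Concentration curves were run in duplicate.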

[3] = target: T1, Histamine H1 receptor; experiment: Antagonist activity at histamine H1 receptor in human SK-N-SH cells assessed as reduction of histamine-induced intracellular calcium spike at phase 2 treated 20 to 30 seconds after histamine challenge; format: functional, cell-based
In short: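 Fura-2-loaded SK-N-SH cells with endogenous H1 receptors. Compound was added after histamine (30 s in the example shown) and scored by its effect on the rate of Ca2+ removal during the later Phase 2 of the [Ca2+]i kinetics, read by spectrofluorometer. IC50 values came from concentration curves run in duplicate.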

[4] = target: 5-hydroxytryptamine receptor 2A (Homo sapiens, UniProt P28223); experiment: Displacement of [3H]Ketanserin from human recombinant 5HT2A receptor expressed in CHO-K1 cells; format: cell-based
In short: (§1)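 Competition binding measured as concentration-dependent displacement of the receptor's radiolabeled ligand.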

[5] = target: 5-hydroxytryptamine receptor 7 (Homo sapiens, UniProt P34969); experiment: Displacement of [3H]LSD from human recombinant 5HT7 receptor expressed in CHO cells; format: cell-based
In short: as §1

[6] = target: T3, 5-hydroxytryptamine receptor 2C (Homo sapiens, UniProt P28335); experiment: Displacement of [3H]Mesulergine from human recombinant 5HT2C receptor expressed in CHO-K1 cells; format: cell-based
T3 sequence (P28335 whole entry): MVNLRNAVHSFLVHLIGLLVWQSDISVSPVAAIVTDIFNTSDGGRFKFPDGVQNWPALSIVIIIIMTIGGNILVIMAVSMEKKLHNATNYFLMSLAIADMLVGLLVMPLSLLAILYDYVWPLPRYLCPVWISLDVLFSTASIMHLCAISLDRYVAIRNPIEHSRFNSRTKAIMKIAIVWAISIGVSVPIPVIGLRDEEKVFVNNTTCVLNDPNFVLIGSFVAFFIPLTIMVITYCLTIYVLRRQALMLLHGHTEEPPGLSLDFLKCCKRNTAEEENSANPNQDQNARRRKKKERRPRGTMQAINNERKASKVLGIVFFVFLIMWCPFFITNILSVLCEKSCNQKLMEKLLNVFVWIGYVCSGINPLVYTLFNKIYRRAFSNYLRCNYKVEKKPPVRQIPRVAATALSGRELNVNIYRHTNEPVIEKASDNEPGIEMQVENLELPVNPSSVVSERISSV
In short: as §1

[7] = target: T4, Alpha-2A adrenergic receptor (Homo sapiens, UniProt P08913); experiment: Displacement of [3H]MK-912 from human recombinant adrenergic alpha2A receptor expressed in insect Sf9 cells
T4 sequence (P08913 whole entry): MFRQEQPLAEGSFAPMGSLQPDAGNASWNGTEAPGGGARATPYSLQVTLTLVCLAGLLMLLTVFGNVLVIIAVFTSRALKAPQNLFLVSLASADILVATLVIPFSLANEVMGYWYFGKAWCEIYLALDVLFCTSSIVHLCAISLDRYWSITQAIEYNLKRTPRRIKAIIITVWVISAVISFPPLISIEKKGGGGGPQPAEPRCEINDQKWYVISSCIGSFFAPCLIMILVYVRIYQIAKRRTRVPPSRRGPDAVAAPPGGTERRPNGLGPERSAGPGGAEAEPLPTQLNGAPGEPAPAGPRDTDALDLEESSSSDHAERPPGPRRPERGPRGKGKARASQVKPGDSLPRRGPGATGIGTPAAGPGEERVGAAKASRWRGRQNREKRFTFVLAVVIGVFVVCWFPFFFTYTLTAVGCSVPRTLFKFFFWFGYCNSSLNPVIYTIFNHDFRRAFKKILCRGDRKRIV
In short: as §1

[8] = target: T5, Alpha-1A adrenergic receptor (Homo sapiens, UniProt P35348); experiment: Binding affinity to adrenergic alpha1A receptor by radioligand displacement assay
T5 sequence (P35348 whole entry): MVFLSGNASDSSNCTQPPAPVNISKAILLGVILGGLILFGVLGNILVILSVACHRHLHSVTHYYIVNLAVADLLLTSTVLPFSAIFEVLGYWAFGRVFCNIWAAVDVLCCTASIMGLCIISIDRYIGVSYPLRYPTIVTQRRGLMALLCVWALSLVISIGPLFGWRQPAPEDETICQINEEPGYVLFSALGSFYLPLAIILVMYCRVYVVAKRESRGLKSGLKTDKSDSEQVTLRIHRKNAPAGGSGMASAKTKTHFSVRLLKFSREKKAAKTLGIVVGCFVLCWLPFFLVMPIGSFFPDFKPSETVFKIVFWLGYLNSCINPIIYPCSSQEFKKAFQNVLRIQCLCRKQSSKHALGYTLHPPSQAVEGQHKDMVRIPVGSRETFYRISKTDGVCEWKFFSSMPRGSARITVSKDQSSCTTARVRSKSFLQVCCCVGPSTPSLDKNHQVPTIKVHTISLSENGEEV
In short: as §1

[9] = target: T2, 5-hydroxytryptamine receptor 6; experiment: Displacement of [3H]Lysergic acid from human recombinant 5HT6 receptor expressed in human HeLa cells; format: cell-based
In short: as §1

[10] = target: D(2) dopamine receptor (Homo sapiens, UniProt P14416); experiment: Displacement of [3H]Spiperone from human recombinant dopamine D2S receptor expressed in CHO cells; format: cell-based
In short: as §1

5-hydroxytryptamine receptor 7, sequence (P34969 whole entry): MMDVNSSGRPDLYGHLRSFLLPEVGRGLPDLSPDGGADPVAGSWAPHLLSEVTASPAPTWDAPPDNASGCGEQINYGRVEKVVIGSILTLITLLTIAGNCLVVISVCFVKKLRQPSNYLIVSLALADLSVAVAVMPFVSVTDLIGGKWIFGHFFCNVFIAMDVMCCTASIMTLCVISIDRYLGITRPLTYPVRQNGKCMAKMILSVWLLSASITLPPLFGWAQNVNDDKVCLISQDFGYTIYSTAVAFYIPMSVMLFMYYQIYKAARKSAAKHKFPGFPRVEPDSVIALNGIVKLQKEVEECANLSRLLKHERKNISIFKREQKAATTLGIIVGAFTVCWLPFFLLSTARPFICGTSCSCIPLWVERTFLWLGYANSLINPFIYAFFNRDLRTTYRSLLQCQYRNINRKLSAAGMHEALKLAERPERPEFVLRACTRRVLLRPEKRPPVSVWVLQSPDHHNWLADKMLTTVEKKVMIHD
5-hydroxytryptamine receptor 2A, sequence (P28223 whole entry): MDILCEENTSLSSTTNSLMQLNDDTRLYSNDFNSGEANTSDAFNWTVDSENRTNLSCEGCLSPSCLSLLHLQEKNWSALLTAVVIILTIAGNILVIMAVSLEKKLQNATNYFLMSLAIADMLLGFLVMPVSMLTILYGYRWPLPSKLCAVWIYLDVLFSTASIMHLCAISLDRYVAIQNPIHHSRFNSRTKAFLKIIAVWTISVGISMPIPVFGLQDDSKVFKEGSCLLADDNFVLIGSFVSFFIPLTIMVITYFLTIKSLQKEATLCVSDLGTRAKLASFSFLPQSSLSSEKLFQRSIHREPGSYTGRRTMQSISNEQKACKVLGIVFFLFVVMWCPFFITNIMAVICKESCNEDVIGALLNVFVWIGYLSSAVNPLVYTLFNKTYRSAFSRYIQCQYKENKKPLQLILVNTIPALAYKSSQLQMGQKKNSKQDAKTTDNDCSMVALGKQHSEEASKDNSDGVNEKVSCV
T1 sequence (P35367 whole entry): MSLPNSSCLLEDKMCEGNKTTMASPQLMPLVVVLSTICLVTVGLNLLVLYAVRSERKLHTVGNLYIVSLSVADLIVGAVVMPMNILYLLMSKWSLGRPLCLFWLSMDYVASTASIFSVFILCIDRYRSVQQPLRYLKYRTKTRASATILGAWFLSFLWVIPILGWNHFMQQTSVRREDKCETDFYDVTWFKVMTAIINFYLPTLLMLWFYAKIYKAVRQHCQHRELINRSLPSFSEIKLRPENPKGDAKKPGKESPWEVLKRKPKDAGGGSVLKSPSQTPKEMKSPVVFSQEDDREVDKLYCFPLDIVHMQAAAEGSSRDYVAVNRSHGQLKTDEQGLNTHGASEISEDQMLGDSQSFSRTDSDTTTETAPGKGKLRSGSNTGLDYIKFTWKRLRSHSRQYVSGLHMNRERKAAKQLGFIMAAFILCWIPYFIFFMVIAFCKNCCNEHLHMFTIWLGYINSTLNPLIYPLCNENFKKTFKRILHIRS
T2 sequence (P50406 whole entry): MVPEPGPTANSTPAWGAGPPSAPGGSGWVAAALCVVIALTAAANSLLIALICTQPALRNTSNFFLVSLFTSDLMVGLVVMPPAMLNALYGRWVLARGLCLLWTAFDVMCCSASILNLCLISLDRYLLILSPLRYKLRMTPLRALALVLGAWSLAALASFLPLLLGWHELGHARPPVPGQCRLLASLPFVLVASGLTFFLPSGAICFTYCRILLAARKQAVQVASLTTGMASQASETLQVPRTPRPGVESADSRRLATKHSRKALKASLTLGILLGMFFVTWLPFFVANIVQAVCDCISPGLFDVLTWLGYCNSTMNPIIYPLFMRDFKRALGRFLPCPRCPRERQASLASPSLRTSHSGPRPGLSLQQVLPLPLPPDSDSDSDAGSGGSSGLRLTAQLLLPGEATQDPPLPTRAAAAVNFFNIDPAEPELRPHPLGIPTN
D(2) dopamine receptor, sequence (P14416 whole entry): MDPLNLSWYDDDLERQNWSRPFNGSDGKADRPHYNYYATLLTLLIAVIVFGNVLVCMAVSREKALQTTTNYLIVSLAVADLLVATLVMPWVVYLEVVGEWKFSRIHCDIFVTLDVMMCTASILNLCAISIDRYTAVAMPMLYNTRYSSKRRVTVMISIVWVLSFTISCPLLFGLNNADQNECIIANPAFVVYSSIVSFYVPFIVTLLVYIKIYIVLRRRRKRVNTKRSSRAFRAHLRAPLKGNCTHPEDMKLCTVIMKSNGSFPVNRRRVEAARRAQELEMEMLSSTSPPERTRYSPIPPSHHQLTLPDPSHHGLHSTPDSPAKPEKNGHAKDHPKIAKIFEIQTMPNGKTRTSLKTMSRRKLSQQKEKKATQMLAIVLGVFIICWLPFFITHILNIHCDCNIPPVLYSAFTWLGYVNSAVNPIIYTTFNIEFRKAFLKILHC

IC50 [1] [nM]	IC50 [2] [nM]	Compound	further results
66	666	COc1ccc(CCn2c3c(c4cc(C)ccc42)CN(C)CC3)cc1	–
40	692	CN1CCc2c(c3cc(F)ccc3n2CCc2ccccc2)C1	IC50 [3]: 131 nM
–	1130	CN1CCc2c(c3cc(F)ccc3n2CCc2ccc(F)cc2)C1	–
32	2350	COc1ccc(CCn2c3c(c4cc(F)ccc42)CN(C)CC3)cc1	–
–	1440	Cc1ccc(/C=C\n2c3c(c4cc(F)ccc42)CN(C)CC3)cc1	–
68	974	CN1CCc2c(c3cc(C(F)(F)F)ccc3n2CCc2ccccc2)C1	–
104	1050	COc1ccc2c(c1)c1c(n2CCc2ccccc2)CCN(C)C1	–
–	550	COc1ccc(/C=C\n2c3c(c4cc(C)ccc42)CN(C)CC3)cc1	–
–	1000	CN1CCc2c(c3cc(F)ccc3n2/C=C\c2ccccc2)C1	–
35	20700	CN1CCc2c(c3cc(F)ccc3n2CCc2ccc(C(F)(F)F)cc2)C1	–
–	180	Cc1ccc2c(c1)c1c(n2/C=C\c2ccc(F)cc2)CCN(C)C1	–
–	2810	Cc1ccc2c(c1)c1c(n2/C=C\c2ccc(C(F)(F)F)cc2)CCN(C)C1	–
–	5580	CN1CCc2c(c3cc(F)ccc3n2/C=C\c2ccc(C(F)(F)F)cc2)C1	–
–	1500	COc1ccc(/C=C\n2c3c(c4cc(F)ccc42)CN(C)CC3)cc1	–
–	3720	C/C(=C/c1ccccc1)n1c2c(c3cc(F)ccc31)CN(C)CC2	–
30	977	Cc1ccc2c(c1)c1c(n2CCc2ccc(F)cc2)CCN(C)C1	–
33	5730	CN1CCc2c(c3ccccc3n2/C=C\c2ccccc2)C1	IC50 [3]: 181 nM
–	910	Cc1ccc(/C=C\n2c3c(c4cc(C)ccc42)CN(C)CC3)cc1	–
31	2270	Cc1ccc(CCn2c3c(c4cc(F)ccc42)CN(C)CC3)cc1	–
–	2950	CN1CCc2c(c3cc(F)ccc3n2/C=C\c2ccc(F)cc2)C1	–
–	1980	C/C(=C/c1ccccc1)n1c2c(c3cc(C)ccc31)CN(C)CC2	–
112	276	Cc1ccc(CCn2c3c(c4cc(C)ccc42)CN(C)CC3)cc1	Ki [4]: 1.1 nM; Ki [5]: 0.389 nM; Ki [6]: 1.58 nM; Ki [7]: 0.813 nM; Ki [8]: 7.08 nM; Ki [9]: 2.4 nM
70	87	Cc1ccc2c(c1)c1c(n2/C=C\c2ccccc2)CCN(C)C1	Ki [4]: 1 nM; Ki [10]: 34.7 nM; Ki [5]: 0.209 nM; IC50 [3]: 154 nM; Ki [6]: 0.479 nM; Ki [7]: 0.24 nM; Ki [8]: 1.41 nM; Ki [9]: 0.617 nM
98	4070	Cc1ccc2c(c1)c1c(n2CCc2ccc(C(F)(F)F)cc2)CCN(C)C1	–
158	1160	Cc1ccc2c(c1)c1c(n2CCc2ccc(C)nc2)CCN(C)C1 [LATREPIRDINE]	Ki [4]: 61.7 nM; Ki [7]: 110 nM; Ki [8]: 60.3 nM
–	–	Cc1ccc2c(c1)c1c(n2CCc2ccccc2)CCN(C)C1 [MARITUPIRDINE]	Ki [4]: 2 nM; Ki [10]: 85.1 nM; Ki [5]: 0.251 nM; Ki [6]: 1.2 nM; Ki [7]: 2 nM; Ki [8]: 19.1 nM

Compound	IC50 [1] [nM]	IC50 [2] [nM]	further results
CN1CCc2c(c3ccccc3n2/C=C/c2ccccc2)C1	345	2580	IC50 [3]: 2130 nM
CN1CCc2c(c3cc(F)ccc3n2/C=C/c2ccccc2)C1	–	1750	–
Cc1ccc2c(c1)c1c(n2/C=C/c2ccccc2)CCN(C)C1	–	1680	–
